Bioassay records (PubChem BioAssay)
SUMO1 PPI mod: modulators of SUMO1 protein-protein interactions, primary screen, biochemical, uHTS; Small ubiquitin-related modifier 1 (Homo sapiens), P63165; SUMO1 binding to a labelled peptide, TR-FRET, 1 h; inhibition, % at 20 µM; 360,000 compounds, 0.33% hits; in the data active = inhibition above about 37%
Target sequence (P63165 whole entry, looked up): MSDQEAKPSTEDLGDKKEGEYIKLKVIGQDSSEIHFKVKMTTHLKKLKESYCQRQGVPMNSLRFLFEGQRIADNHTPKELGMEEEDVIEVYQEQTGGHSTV
Pemphigus Ab inh: inhibitors of pemphigus antibody binding to DSG3, primary screen, biochemical, bead-based, flow cytometry, scFv-GFP | binding (percent of control), % at 10 µM | DSG3-coupled beads, scFv-anti-DSG3-GFP binding; active compounds read low | Desmoglein-3 (Homo sapiens), P32926 | 310,000 compounds, 0.48% hits | AID 588358, 2011;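 active = binding more than 3 SD below its plate's average and above zero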;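 note: hits lower antibody fragment binding to DSG3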
STEP inh: STEP phosphatase inhibitors, primary screen, biochemical, fluorescence intensity, uHTS. recombinant STEP, OMFP fluorogenic substrate. Tyrosine-protein phosphatase non-receptor type 5 (Homo sapiens), P54829. 360,000 compounds, 0.25% hits. inhibition, % at 20 µM;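 active = inhibition at 20 µM, scaled per plate between control wells, above about 37%, limit read from the data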
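Also added – OMFP at 25 µM · Test system – STEP tyrosine phosphatase · Technique – FITC-channel fluorescence of OMFP product · Schedule – 20 min at room temperature, dark · Evaluation – control-normalized % inhibition with plate pattern correction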
LMPTP block: LMPTP phosphatase inhibitors, primary screen, biochemical, fluorescence intensity, uHTS; Low molecular weight phosphotyrosine protein phosphatase (Homo sapiens), P24666; recombinant LMPTP-A, OMFP fluorogenic substrate; inhibition, % at 20 µM; 360,000 compounds, 0.22% hits; AID 651560, 2012;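 active = compounds that cut the enzyme signal by at least half of the control window in the single-dose screen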
Target sequence (P24666 whole entry, looked up): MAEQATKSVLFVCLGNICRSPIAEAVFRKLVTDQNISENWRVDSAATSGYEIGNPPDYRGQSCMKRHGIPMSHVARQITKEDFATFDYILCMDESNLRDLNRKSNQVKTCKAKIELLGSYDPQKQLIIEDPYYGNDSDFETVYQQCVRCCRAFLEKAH
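Test system: LMPTP-A phosphatase enzyme. Amount: LMPTP-A at 0.625 nM final in the reaction. Reagent: OMFP substrate, 400 µM final. Times: 50 min at room temperature. Signal: endpoint fluorescence intensity from OMFP dephosphorylation. Read-out basis: % inhibition. Benchmarks: no-enzyme and uninhibited controls.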
Scp-1 inhibitor: Scp-1 phosphatase inhibitors, primary screen, biochemical, colorimetric, uHTS | inhibition, % at 20 µM | 340,000 compounds, 0.88% hits | AID 493091, 2011 | Carboxy-terminal domain RNA polymerase II polypeptide A small phosphatase 1 (Homo … | Recombinant Scp1, phosphopeptide, malachite green phosphate absorbance;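 active = inhibition above about 50% at 20 µM, limit read from the data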
Target sequence (Q9GZU7 76-261 limits assumed): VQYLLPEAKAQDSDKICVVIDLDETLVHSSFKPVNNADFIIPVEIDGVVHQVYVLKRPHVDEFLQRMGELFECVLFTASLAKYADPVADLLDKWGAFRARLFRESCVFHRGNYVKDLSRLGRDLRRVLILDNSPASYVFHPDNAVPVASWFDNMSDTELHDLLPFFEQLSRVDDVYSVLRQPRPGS
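assay system = SCP-1 phosphatase catalytic domain, residues 76-261 | buffer or medium = 50 mM Tris acetate pH 5.5, 0.005% Tween-20, 10 mM MgCl2 | incubation = enzyme reaction 45 min at room temperature, colour 5 min, stabilisation 30 min | signal = Phosphate-binding colour reagent, absorbance read at 630 nm | measure = % inhibition at 20 µM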
Numbers stand for hits; - = inactive; . = not tested or not shown. This is a sample that favours compounds with a hit; in the whole collection about 1.7% have one here.

SMILES	SUMO1 PPI mod	Pemphigus Ab inh	STEP inh	LMPTP block	Scp-1 inhibitor
COc1ccc(C(=O)OCCc2ccc(O)cc2)cc1	-	-	-	-	-
C/C=C\C=C/C(=O)Nc1cccc(C2=NOC3(C2)C[C@@H](C(N)=O)N(C(=O)/C=C/CC)C3)c1 (stereo not given in full)	-	-	-	-	-
Cn1nc(C(C)(C)C)cc1C(=O)NN1CCOCC1	-	-	-	-	-
C=CCN(c1ccccc1)S(=O)(=O)c1cccc(C(=O)NCC2CCCO2)c1 (stereo not given)	-	-	-	-	-
O=C(Nc1ccccc1)c1ccc(C(=O)Nc2ccccc2)nc1	-	23	-	-	-
O=c1c2c(-c3ccccc3)csc2nc2c3ccccc3c(NCCN3CCOCC3)nn12	64	-	-	-	-
CCC(=O)Nc1nonc1-c1nc2ccccc2n1Cc1ccc(Cl)c(Cl)c1	.	-	.	.	56.3
O=C(c1cc2cc3ccc(Cl)cc3nc2o1)N1CCN(Cc2ccc3c(c2)OCO3)CC1	-	59	-	-	-
CCC(C)(C)NC(=O)CN(CC1CCCO1)C(=O)CCC(=O)Nc1nccs1 (stereo not given)	47	-	-	-	-
Cc1ccc(S(=O)(=O)N2CCCCC2)cc1NCC(=O)Nc1ccc(Br)cc1F	-	-	-	-	.
COc1ccc(Nc2nc(N3CCCC3)c3ccccc3n2)cc1	-	-	-	51	-
S=C(NCCc1ccccc1)NC1CCC(NC(=S)NCCc2ccccc2)CC1 (stereo not given)	-	71	-	-	-
C[C@@H]1CN([C@@H](C)CO)C(=O)Cc2cc(NC(=O)C3CCCCC3)ccc2O[C@H]1CN(C)S(=O)(=O)c1ccccc1	-	-	-	-	-
C=CCn1c(SCC(=O)N2CCN(c3ccccc3)CC2)nc2c([nH]c3ccccc32)c1=O	-	91.3	-	-	-
Cc1cc(C)c2c(N)c(C(=O)Nc3ccc([N+](=O)[O-])cc3)sc2n1	44	-	-	-	-
O=C(N/N=C/c1ccc(Br)s1)c1ccco1	-	.	-	-	-
COc1ccc(CNCC(=O)Nc2sccc2C#N)cc1	.	.	.	.	-
COc1cc(/C=C2/C(=O)NN(c3cccc(C)c3)C2=O)ccc1OC(=O)c1ccco1	-	-	-	-	-
O=C(NCc1ccco1)c1cc2c(s1)CSC2	.	.	.	.	99
O=C(NCCCN1CCOCC1)c1cc2nc(-c3ccco3)cc(C(F)(F)F)n2n1	-	33	-	-	-
Cc1cc2nc(-c3ccc(SCc4ccc(C(=O)O)cc4)nc3)[nH]c2cc1C	-	-	92	68	79
CCOC(=O)CCCN1CC(O)=C(c2nc(-c3ccc(Cl)cc3)cs2)C1=N	-	96	-	-	-
O=S(=O)(NCc1ccco1)c1ccc(Cl)nc1	-	-	-	-	-
Cc1ccc(/C=N\NC(=O)COc2ccc(C)cc2[N+](=O)[O-])cc1	-	-	-	-	-
CC(=O)N(C)/C=C1\Sc2ccccc2C1=O	-	-	-	-	-
SMILES	SUMO1 PPI mod	Pemphigus Ab inh	STEP inh	LMPTP block	Scp-1 inhibitor
CC(=O)c1c(O)cc(=O)n(-c2ccccc2)c1-c1cccc2ccccc12	-	.	-	-	-
Cc1cc(N/N=C/c2ccccc2O)c2ccccc2n1	-	-	-	51	-
Cc1ccc(NC(=O)c2sc(N)nc2-c2ccccc2)cc1C	-	-	-	-	-
ClN=C1C=CC=CC1=NCl	57	.	-	68	.
O=C(Nc1ccc2c(c1)OCO2)c1cc(-c2ccc(O)cc2)on1	38.8	-	-	-	-
Cc1ccc(NC(=O)CN2CCOCC2)cc1	-	-	-	-	-
Oc1ccc(/C=N/Nc2ccc(Cl)nn2)c(O)c1O	-	-	-	-	-
CCOC(=O)c1ccc(N2CC(O)=C(c3nc4ccccc4c(=O)[nH]3)C2=N)cc1	50	-	-	-	-
CCc1ccc(O)c(N=Cc2ccccc2O)c1	-	-	-	-	-
Nc1c(/C=C2/C=CC(=O)C(O)=C2)c(=O)nc2sc(CC(=O)N3CCOCC3)nn12	-	-	-	-	71
CC(=O)NC1(C(F)(F)F)NC(=O)N(CCc2ccccc2)C1=O (stereo not given)	44	-	-	-	-
Oc1ccc(C23CCCC2C2(CCCC2)c2ccc(O)cc2O3)c(O)c1 (stereo not given)	-	.	-	-	-
C=C(C)C(=O)Nc1cccc(C2=NOC3(C2)C[C@@H](C(N)=O)N(C(=O)c2ccc(Cl)cc2)C3)c1 (stereo not given in full)	.	.	.	.	71
NC(=S)Nc1cccc2cccnc12	-	-	-	-	-
O=C(NCCc1c[nH]c2ccccc12)C(=O)Nc1ccccc1	-	64.0	-	-	-
NC(=O)c1sc2nc3c(c(-c4ccco4)c2c1N)CCCC3	-	-	-	-	-
N#CC(C(=O)Nc1ccc(Cl)c(Cl)c1)=C1Nc2ccccc2N1	-	-	-	-	-
CCCc1cc(=O)oc2cc(OCC(=O)NCCCn3ccnc3)ccc12	-	-	-	-	-
O=C1CC(c2ccco2)CC(O)=C1C=NCC1CCNCC1 (stereo not given)	49	-	-	-	-
CC(C)c1onc(C(=O)N2CCN(C(c3ccccc3)c3ccccc3)CC2)c1[N+](=O)[O-]	43	-	-	-	-
COc1cc(/C=C2\SC(=O)N(c3ccc(Cl)cc3)C2=O)cc([N+](=O)[O-])c1O	106	-	97	84	55
O=C1CC(c2ccc(F)cc2)Sc2nc(C34CC5CC(CC(C5)C3)C4)nn21 (stereo not given)	-	-	-	-	-
CC(=O)c1ccc(NC(=O)Cn2c3ccccc3c3nc(=O)cc(C)n32)cc1	-	-	-	-	-
COc1cccc2c1NC(C(=O)O)C1CC=CC21 (stereo not given)	52	13	70	52	74
CCOc1ccc2nc(Nc3nc(CSc4nnnn4-c4ccccc4)cc(=O)[nH]3)nc(C)c2c1	-	-	-	-	-
Cc1ccc([C@@]2(OC(=O)c3ccccc3)C(=O)N(C(=O)OC(C)(C)C)c3ccccc32)cc1	-	.	.	-	.
Cc1noc(C)c1NC(=O)Nc1cccc2c1O[C@H](CN(C)S(C)(=O)=O)[C@@H](C)CN([C@H](C)CO)C2=O	-	-	-	-	-
